Most compounds without a hit are left out; they make up all but 2.6% or so of the library.
Rin1-Abl PPI inh – blocks binding of human Rin1 to Abl. TR-FRET Rin1/Abl binding, biochemical. inhibition, % at 7.35 µM. actives 0.4% (n = 360,000); in the data active = inhibition above about 5%, passing the limit was not always enough
T cell modulator – T cell immune modulation candidate. actives 0.068% (n = 330,000). AID 2052. 2C CD8+ T cell-vesicle binding, flow cytometry; hits give low values. response (vesicle binding), % at 7 µM;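 active = response, share of CD8 T cells binding vesicles, and their 90th percentile fluorescence all below set limits, cut at about 80% in these data, passing the limit was not always enough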;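 note: values below 100% mean blocked vesicle binding to the CD8+ T cells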
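Incubation: binding step 1.5 h, 37 °C, antibody labelling 20 min, ice; system: murine 2C transgenic CD8+ T lymphocytes; technique: cytometric PE anti-B7-1 and Alexa647 anti-CD8 signals after 1% paraformaldehyde fixation; also added: QL9-charged Drosophila Ld/ICAM-1/B7-1 vesicles; control set: naked versus QL9-loaded vesicles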
Myeloid diff MLP – promotes myeloid progenitor differentiation; calls only at 10 µM; actives 1% (n = 360,000); AID 624256; ER-HoxA9 myeloid progenitors, lysozyme-GFP differentiation, flow cytometry;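 active = normalized GFP-positive differentiation at or above the plate's own cutoff, the solvent-only control mean plus 3 SD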;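 note: cells exposed to compound for four days before flow analysis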
SKN-1 inh – C. elegans SKN-1 inhibition | AID 624304 | inhibition, % at 21.8 µM | actives 0.49% (n = 360,000) | C. elegans VP596 Pgst-4::GFP/RFP ratio, acrylamide-induced, 24 h;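 active = interference check ratio from 0.5 to 1.5 plus GFP to RFP signal ratio inhibition reaching or exceeding a fixed threshold, cut at about 30% in these data, passing the limit was not always enough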
Rce1 inhib – inhibitors of yeast Ras-converting enzyme | Q03530 | yeast membranes, quenched prenylated peptide cleavage fluorescence | calls only | actives 0.27% (n = 290,000);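 active = fall in fluorescence gain of 50% or more versus controls, with final raw signal at or below 3038400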
GRK2 inh – inhibitors of human GRK2 displacing RNA aptamer. P25098. bead flow cytometry, FAM-aptamer displacement from GRK2. inhibition of aptamer binding, % at 10 µM. actives 0.59% (n = 330,000);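 active = inhibition of aptamer binding above 40%, roughly 3 SD of noise, on plates passing a quality check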;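 note: median bead fluorescence of bound FAM aptamer so fluorescent compounds give negative values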
Target sequence (P25098 whole entry, looked up): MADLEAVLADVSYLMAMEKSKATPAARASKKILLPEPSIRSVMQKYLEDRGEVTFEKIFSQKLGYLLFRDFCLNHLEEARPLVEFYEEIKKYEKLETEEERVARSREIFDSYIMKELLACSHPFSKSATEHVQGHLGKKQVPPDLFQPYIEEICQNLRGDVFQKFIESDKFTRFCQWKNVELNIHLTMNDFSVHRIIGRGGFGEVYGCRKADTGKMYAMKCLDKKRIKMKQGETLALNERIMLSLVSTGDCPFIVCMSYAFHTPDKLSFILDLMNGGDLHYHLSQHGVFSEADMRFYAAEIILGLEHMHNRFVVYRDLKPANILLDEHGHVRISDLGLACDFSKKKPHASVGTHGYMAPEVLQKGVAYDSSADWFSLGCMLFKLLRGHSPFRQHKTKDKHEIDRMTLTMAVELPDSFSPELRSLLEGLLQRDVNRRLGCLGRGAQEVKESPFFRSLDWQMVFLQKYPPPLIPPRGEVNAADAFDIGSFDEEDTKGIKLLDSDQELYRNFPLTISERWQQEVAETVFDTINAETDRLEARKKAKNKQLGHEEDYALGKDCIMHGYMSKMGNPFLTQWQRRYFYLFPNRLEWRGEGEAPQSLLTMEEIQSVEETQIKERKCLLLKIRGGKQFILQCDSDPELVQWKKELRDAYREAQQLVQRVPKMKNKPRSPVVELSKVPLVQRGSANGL
Rin1 Abl conf – confirmation of inhibitors of human Rin1-Abl interaction. shares compounds with Rin1-Abl PPI inh. AID 602124. inhibition, % at 7.35 µM. TR-FRET Rin1-Abl binding, purified proteins. actives 49% (n = 1,300)
GFP quencher – counter-screen for Rin1-Abl inhibitors: GFP fluorescence quenchers; shares compounds with Rin1-Abl PPI inh; AID 602125; actives 8.5% (n = 1,300); inhibition, % at 6.75 µM; inhibitors/quenchers counterscreen;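 note: ABL1-eGFP fusion protein alone without its partner RIN1-SBP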
GFP quench DR – counter-screen for Rin1-Abl inhibitors: GFP quenchers, dose response; shares compounds with Rin1-Abl PPI inh; 230 tested, under 10 active; GFP fluorescence interference/quenching counterscreen; IC50, µM; call rule not given here;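 note: ABL1-eGFP fusion protein alone without its RIN1 binding partner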
Myeloid diff – promotes myeloid progenitor differentiation | ER-HoxA9 myeloid progenitors, GFP/Mac1 double-positive flow | calls only | shares compounds with Myeloid diff MLP | actives 2% (n = 2,300) | AID 651706;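 active = share of green or green-and-red cells above 9 and 9% in run 1 or 4 and 3% in run 2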
GFP autofluor – compound fluorescence in myeloid differentiation counter-screen. actives 7.4% (n = 2,300). shares compounds with Myeloid diff MLP. fluorescence response, % (no concentration beside the values). ER-HoxA9 myeloid progenitors, no estrogen, GFP autofluorescence flow cytometry; vehicle wells 0%, positive control 100%;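 active = over 5% cells positive for green fluorescent reporter, or over 2% positive for both it and APC stain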
Each line names hits and unclear results; the compound was inactive in the other large screens (follow-up assays come after a bar, where shown). Cut-off read from the data, not from the text of the source, unless noted: active = inhibition above about 6.5%; inactive = the rest.

CCN(CC)CCCN=Cc1c(O)n(-c2ccccc2F)c(=O)[nH]c1=O	none
C[C@]12CCC(=O)C=C1CCC1C2CC[C@@]2(C)C1CC[C@@]2(O)CC#N (stereo not given in full)	Myeloid diff MLP active | Myeloid diff inactive | GFP autofluor inactive
CC(=O)N1Cc2cnnn2-c2ccccc2C1(C#N)Cc1ccccc1 (stereo not given)	none (no result: T cell modulator, Rce1 inhib, GRK2 inh)
COC(=O)C1=C(c2ccc(Cl)c(C(F)(F)F)c2)C[C@@H]2CC[C@H]1N2C(=O)N1CCCC1	none (no result: Rce1 inhib) | Myeloid diff inactive | GFP autofluor inactive
CN1CCC(c2c[nH]c3ccc(O)cc23)CC1	none (no result: T cell modulator, Rce1 inhib, GRK2 inh)
CCCCn1c(NC(=O)c2ccc(Br)o2)c(C(=O)OCC)c2nc3ccccc3nc21	Rin1-Abl PPI inh 7.3, Myeloid diff MLP active, GRK2 inh 78.0 | Rin1 Abl conf inactive | GFP quencher inactive
CN(CCOc1ccc(C=C2C(=O)NC(=O)NC2=O)cc1)c1ccccn1	none | Myeloid diff inactive | GFP autofluor inactive
CCCNC(=O)N1[C@H]2CC[C@@H]1C(C(=O)OC)=C(c1ccc(Cl)c(C(F)(F)F)c1)C2	none (no result: Rce1 inhib) | Myeloid diff inactive | GFP autofluor inactive
O=c1[nH]c(=S)n(C2CC2)c(O)c1/C=N/Nc1cccc2ccccc12	none | Myeloid diff inactive | GFP autofluor inactive
C=C1C(O)[C@@H]2O[C@]3(CC[C@H](/C=C/C(C)[C@@H]4CC(C)=CC5(O[C@H](C[C@@](C)(O)C(=O)O)CCC5O)O4)O3)CC[C@H]2O[C@@H]1C(O)CC(C)[C@H]1OC2(CCCCO2)CCC1C (stereo not given in full)	none (no result: Rin1-Abl PPI inh, Myeloid diff MLP, SKN-1 inh, Rce1 inhib)
CC[C@H](OC(C)=O)C(C[C@H](C)N(C)C)(c1ccccc1)c1ccccc1	Rin1-Abl PPI inh 6.8 (no result: Myeloid diff MLP, Rce1 inhib) | Rin1 Abl conf 8.4 | GFP quencher inactive
CCCCn1c(NS(=O)(=O)c2ccccc2)c(C(=O)OCC)c2nc3ccccc3nc21	none
COc1ccc(C2=NCC(=O)N(CC(=O)NCc3ccco3)c3sc4c(c32)CCCC4)cc1	none | Myeloid diff inactive | GFP autofluor inactive
O=C1NC(=O)N(Cc2ccccc2Cl)C(=O)/C1=C/N1CCOCC1	none | Myeloid diff inactive | GFP autofluor inactive
O=C1NCN(c2ccccc2)C12CCN(C(c1ccccc1OC(F)(F)F)c1nnnn1Cc1ccccc1)CC2 (stereo not given)	none (no result: T cell modulator, Rce1 inhib, GRK2 inh)
CC(N)Cc1c[nH]c2c1ccc1ccccc12 (stereo not given)	none | Myeloid diff inactive | GFP autofluor inactive
COc1ccc(OCCOc2cccc(C=C3C(=O)NC(=O)NC3=O)c2)cc1	none (no result: Rin1-Abl PPI inh, Myeloid diff MLP, SKN-1 inh)
O=c1c2ccccc2nc(/C=C/c2ccc(O)c(O)c2)n1-c1ccccc1	none | Myeloid diff inactive | GFP autofluor inactive
Cc1ccc(N=C(/N=C(\N)N[N+](=O)[O-])Nc2ccc(C)cc2)cc1	none | Myeloid diff inactive | GFP autofluor inactive
CN(C/N=C(\N)N[N+](=O)[O-])S(=O)(=O)c1ccccc1	none
CCN(CC)C(=O)c1ccc2c(c1)C1C(Cl)C(Sc3ccccc3[N+](=O)[O-])CC1C(C(=O)O)N2 (stereo not given)	Rin1-Abl PPI inh 6.8 | Rin1 Abl conf inactive | GFP quencher 16.7
Fc1ccccc1N1CCN(Cc2ccc3c(c2)OCO3)CC1	none (no result: Rce1 inhib) | Myeloid diff inactive | GFP autofluor inactive
CCN(CC)C(=O)c1ccc(NC(=O)c2cccc(S(=O)(=O)N3CCN(Cc4ccccc4)CC3)c2)cc1	none | Myeloid diff inactive | GFP autofluor inactive
COC(=O)NC(=C(Cl)Cl)P(=O)(c1ccccc1)c1ccccc1	Myeloid diff MLP active | Myeloid diff inactive | GFP autofluor inactive
OCC[n+]1c2ccccc2nc2ccc(N3CCOCC3)cc21	Myeloid diff MLP active, SKN-1 inh 38 | Myeloid diff inactive | GFP autofluor inactive
CCOP(=S)(OCC)c1ccc(N(C)C)cc1	Myeloid diff MLP active | Myeloid diff inactive | GFP autofluor inactive
Cc1ccc(N2C(=O)NC(=O)/C(=C/C=C/c3ccco3)C2=O)cc1	Rin1-Abl PPI inh 6.2 | Rin1 Abl conf inactive | GFP quencher inactive
CC(C)[N+]12CCC(CC1)C(C(O)(c1ccccc1)c1ccccc1)C2 (stereo not given)	none
O=[N+]([O-])c1ccc(N2CCOCC2)c2c1no[n+]2[O-]	none (no result: T cell modulator, Myeloid diff MLP, Rce1 inhib, GRK2 inh)
O=P(CN1CCN(c2ccccc2)CC1)(N1CCCCC1)N1CCCCC1	Myeloid diff MLP active | Myeloid diff inactive | GFP autofluor inactive
COc1ccc(-n2nnnc2C(c2cccc(OC)c2OC)N2CCC(n3c(=O)[nH]c4ccccc43)CC2)cc1 (stereo not given)	Rin1-Abl PPI inh 18.6 (no result: T cell modulator, Rce1 inhib, GRK2 inh) | Rin1 Abl conf 15.9 | GFP quencher inactive
Cc1ccc2c(c1Cl)NC(C(=O)O)C1CC(Sc3ccccc3[N+](=O)[O-])C(Cl)C21 (stereo not given)	none (no result: Rce1 inhib)
CC(CCN1CC1)=NNC(=O)Nc1cccc2ccccc12	none (no result: T cell modulator, Rce1 inhib, GRK2 inh)
CCCN1CCc2cc(O)cc3c2[C@H]1Cc1ccc(O)c(O)c1-3	Rin1-Abl PPI inh 11.3 | Rin1 Abl conf 11.7 | GFP quencher 8.6
CCOC(=O)[C@]12Cc3ccccc3[C@H]1N(CCC(=O)OC)C(=O)c1cc(OC)ccc12	none (no result: Rin1-Abl PPI inh, T cell modulator, Rce1 inhib, GRK2 inh)
COc1cccc(C(c2nnnn2-c2ccc3c(c2)OCCO3)N2CCC(n3c(=O)[nH]c4ccccc43)CC2)c1OC (stereo not given)	Rin1-Abl PPI inh 19.9, Myeloid diff MLP active (no result: T cell modulator, Rce1 inhib, GRK2 inh) | Rin1 Abl conf 18.9 | GFP quencher inactive | GFP quench DR inactive
CN(C)[C@@H]1C(=O)C(C(N)=O)=C(O)[C@@]2(O)C(=O)C3=C(O)c4c(O)cccc4[C@@](C)(O)C3[C@H](O)C12 (stereo not given in full)	Rin1-Abl PPI inh 18.8 | Rin1 Abl conf inactive | GFP quencher inactive
CCC(Oc1cc(Cl)ccc1Cl)C(=O)N1CCC2(CC1)OCCO2 (stereo not given)	none
O=C1NC(=O)N(Cc2cccs2)C(=O)/C1=C/c1ccc(N2CCOCC2)cc1	none (no result: Myeloid diff MLP)
COC(=O)[C@]1(C)C[C@H]1[C@H](NP(=O)(c1ccccc1)c1ccccc1)c1ccccc1	none | Myeloid diff inactive | GFP autofluor inactive
O=C(c1ccco1)C12CN3CN(CN(C3)C1)C2	none

High-throughput results deposited in PubChem BioAssay by several laboratories.
